In ChEMBL document CHEMBL4699593, “Identification of 2,4-Disubstituted Imidazopyridines as Hemozoin Formation Inhibitors with Fast-Killing Kinetics and In Vivo Efficacy in the Plasmodium falciparum NSG Mouse Model” (J Med Chem, 2020):
pIC50: −log10 of the molar value. Converted amounts (≈) assume the structure as drawn. The source made the active and inactive calls. The rule behind the calls is not given here.

Key:
[1] = system: Plasmodium falciparum; assay: Antiplasmodial activity against multidrug-resistant asexual blood stage Plasmodium falciparum K1 strain assessed as reduction in parasite growth after 72 hrs by NBT reagent based LDH assay; type: functional, organism-based; settings: K1, 72 h
Summary of the method: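 Asexual blood-stage K1 (multidrug-resistant) parasites were read out by the parasite lactate dehydrogenase (pLDH) assay. […] Most individual values varied less than 2× (maximum 3×).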

[2] = Aqueous solubility of compound in phosphate buffer saline at pH 6.5 incubated for 20 hrs under shaking condition by shake-flask method based HPLC-DAD analysis; type: physicochemical; settings: phosphate buffered saline
Summary of the method: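 Equilibrium aqueous solubility was measured at pH 6.5 using a miniaturized shake-flask method.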

[3] = system: CHO; assay: Cytotoxicity against CHO cells assessed as reduction in cell viability by MTT assay; type: cell-based, Cricetulus griseus; settings: chinese hamster
Summary of the method: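 Cytotoxicity was measured in Chinese hamster ovary (CHO) cells and reported as CC50. The selectivity index is CC50 divided by NF54 IC50.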

[4] = target: Voltage-gated inwardly rectifying potassium channel KCNH2 (Homo sapiens, UniProt Q12809); assay: Inhibition of human ERG by patch clamp method
[5] = Selectivity index, ratio of CC50 for cytotoxicity against CHO cells assessed as reduction in cell viability to IC50 for antiplasmodial activity against multidrug-sensitive Plasmodium falciparum NF54 assessed as reduction in parasite growth; type: toxicity, cell-based; settings: hamster, read-out: Ratio CC50/IC50
[6] = system: Hemozoin; assay: Inhibition of beta-hematin formation assessed as reduction in hemozoin formation incubated for 5 hrs by NP40 detergent-mediated assay
Summary of the method: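 Synthetic hemozoin (β-hematin) formation is driven by the detergent Nonidet P-40. Pyridine is then added to detect unreacted hematin. IC50 is derived from this read-out.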

[7] = system: Plasmodium falciparum; assay: Antiplasmodial activity against early ring-stage synchronized Plasmodium falciparum assessed as increase in free heme after 32 hrs by Giemsa-staining based haemocytometric counting method; type: functional, organism-based
Summary of the method: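 Whole-parasite cell fractionation assay run as a dose response. Free heme and hemozoin were measured intracellularly across increasing compound concentrations.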

[8] = Cmax in Balb/C mouse at 20 mg/kg, po by LC-MS/MS analysis; type: ADME, organism-based; parameters: route oral, dose 20 mg/kg; settings: in vivo
Summary of the method: (§1)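 Healthy Balb/c mice dosed i.v. or orally. Parameters come from non-compartmental analysis of compound concentration over time. […] Clearance is blood clearance (CL_b).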

[9] = Terminal half life in Balb/C mouse at 2 mg/kg, iv by LC-MS/MS analysis; type: ADME, organism-based; settings: in vivo, read-out: beta t1/2 (converted)
Summary of the method: (§2)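 Healthy Balb/c mice were given the compound i.v. or orally. Parameters come from non-compartmental analysis: AUC from 0 h to t_last, blood clearance, volume at steady state, terminal half-life, Tmax. Oral bioavailability F is derived from the i.v. and p.o. data.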

[10] = AUC (0 to t) in Balb/C mouse at 2 mg/kg, iv by LC-MS/MS analysis; type: ADME, organism-based; parameters: dose 2 mg/kg; settings: in vivo; summary of the method: as §1
[11] = AUC (0 to t) in Balb/C mouse at 20 mg/kg, po by LC-MS/MS analysis; type: ADME, organism-based; parameters: dose 20 mg/kg; settings: in vivo; summary of the method: as §1
[12] = Oral bioavailability in Balb/C mouse at 20 mg/kg by LC-MS/MS analysis; type: ADME, organism-based; settings: in vivo; summary of the method: as §2
[13] = Ratio of unbound average drug concentration in Balb/c mouse at 20 mg/kg, po measured at 24 hrs to IC50 for antiplasmodial activity against multidrug-sensitive Plasmodium falciparum NF54 asexual blood stage assessed as reduction in parasite growth after 72 hrs by LDH assay; type: organism-based; settings: in vivo
[14] = Tmax in Plasmodium falciparum 3D70087/N9 infected NSG mouse at 15 mg/kg, po by LC-MS/MS analysis; type: ADME, organism-based; settings: in vivo
Summary of the method: (§3)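 P. falciparum-infected NSG mice received escalating single oral doses of 1.5, 5, 15, 50 and 100 mg/kg.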

[15] = Tmax in Plasmodium falciparum 3D70087/N9 infected NSG mouse at 100 mg/kg, po by LC-MS/MS analysis; type: ADME, organism-based; settings: in vivo; summary of the method: as §3
[16] = Cmax in Plasmodium falciparum 3D70087/N9 infected NSG mouse at 15 mg/kg, po by LC-MS/MS analysis; type: ADME, organism-based; parameters: route oral, dose 15 mg/kg; settings: in vivo
Summary of the method: (§4)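 Oral (PO) dosing of NSG (NODscidIL2Rγnull) mice infected with P. falciparum. Cmax and AUC0–24 are taken from the infected-mouse PK analysis and are also expressed divided by dose.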

[17] = Cmax in Plasmodium falciparum 3D70087/N9 infected NSG mouse at 50 mg/kg, po by LC-MS/MS analysis; type: ADME, organism-based; parameters: route oral, dose 50 mg/kg; settings: in vivo; summary of the method: as §4
[18] = Cmax in Plasmodium falciparum 3D70087/N9 infected NSG mouse at 200 mg/kg, po by LC-MS/MS analysis; type: ADME, organism-based; parameters: route oral, dose 200 mg/kg; settings: in vivo; summary of the method: as §4
[19] = AUC (0 to 24 hrs) in Plasmodium falciparum 3D70087/N9 infected NSG mouse at 1.5 mg/kg, po by LC-MS/MS analysis; type: ADME, organism-based; parameters: time < 24 hr, route oral, dose 1.5 mg/kg; settings: in vivo; summary of the method: as §4
[20] = AUC (0 to 24 hrs) in Plasmodium falciparum 3D70087/N9 infected NSG mouse at 50 mg/kg, po by LC-MS/MS analysis; type: ADME, organism-based; parameters: time < 24 hr, route oral, dose 50 mg/kg; settings: in vivo; summary of the method: as §4
[21] = system: Plasmodium falciparum; assay: Antimalarial activity against Plasmodium falciparum 3D70087/N9 infected in NOD-SCID IL2Rgamma null mouse assessed as parasitemia at 100 mg/kg, po qd administered for 4 days measured on day 6 post-infection by microscopy based flow cytometry; type: functional, organism-based; settings: time 4.0 day
[22] = AUC in Plasmodium falciparum infected NSG mouse at 62 mg/kg, po by LC-MS/MS analysis; type: ADME, organism-based; parameters: dose 62 mg/kg; settings: in vivo
[23] = Dose normalized Cmax in Plasmodium falciparum 3D70087/N9 infected NSG mouse at 1.5 mg/kg, po by LC-MS/MS analysis; type: ADME, organism-based; settings: in vivo; summary of the method: as §4
[24] = Dose normalized Cmax in Plasmodium falciparum 3D70087/N9 infected NSG mouse at 5 mg/kg, po by LC-MS/MS analysis; type: ADME, organism-based; settings: in vivo; summary of the method: as §3
[25] = Dose normalized Cmax in Balb/c mouse at 20 mg/kg, po by LC-MS/MS analysis; type: ADME, organism-based; settings: in vivo; summary of the method: as §1
[26] = Dose normalized AUC (0 to 24 hrs) in Plasmodium falciparum 3D70087/N9 infected NSG mouse at 200 mg/kg, po by LC-MS/MS analysis; type: ADME, organism-based; settings: in vivo; summary of the method: as §4
[27] = Dose normalized AUC (0 to 24 hrs) in Balb/c mouse at 20 mg/kg, po by LC-MS/MS analysis; type: ADME, organism-based; settings: in vivo; summary of the method: as §1
[28] = Drug metabolism in mouse blood assessed as oxidation and glucuronidation by LC-MS/MS analysis; type: ADME, tissue-based
[29] = Lipophilicity, log D of compound at pH 7.4; type: physicochemical; settings: buffer
[30] = Lipophilicity, log D of compound at pH 6; type: physicochemical; settings: buffer
[31] = Cmax in Plasmodium falciparum 3D70087/N9 infected NSG mouse at 5 mg/kg, po by LC-MS/MS analysis; type: ADME, organism-based; parameters: route oral, dose 5 mg/kg; settings: in vivo; summary of the method: as §4
[32] = Tmax in Plasmodium falciparum 3D70087/N9 infected NSG mouse po by LC-MS/MS analysis; settings: in vivo

Voltage-gated inwardly rectifying potassium channel KCNH2, sequence (Q12809 whole entry): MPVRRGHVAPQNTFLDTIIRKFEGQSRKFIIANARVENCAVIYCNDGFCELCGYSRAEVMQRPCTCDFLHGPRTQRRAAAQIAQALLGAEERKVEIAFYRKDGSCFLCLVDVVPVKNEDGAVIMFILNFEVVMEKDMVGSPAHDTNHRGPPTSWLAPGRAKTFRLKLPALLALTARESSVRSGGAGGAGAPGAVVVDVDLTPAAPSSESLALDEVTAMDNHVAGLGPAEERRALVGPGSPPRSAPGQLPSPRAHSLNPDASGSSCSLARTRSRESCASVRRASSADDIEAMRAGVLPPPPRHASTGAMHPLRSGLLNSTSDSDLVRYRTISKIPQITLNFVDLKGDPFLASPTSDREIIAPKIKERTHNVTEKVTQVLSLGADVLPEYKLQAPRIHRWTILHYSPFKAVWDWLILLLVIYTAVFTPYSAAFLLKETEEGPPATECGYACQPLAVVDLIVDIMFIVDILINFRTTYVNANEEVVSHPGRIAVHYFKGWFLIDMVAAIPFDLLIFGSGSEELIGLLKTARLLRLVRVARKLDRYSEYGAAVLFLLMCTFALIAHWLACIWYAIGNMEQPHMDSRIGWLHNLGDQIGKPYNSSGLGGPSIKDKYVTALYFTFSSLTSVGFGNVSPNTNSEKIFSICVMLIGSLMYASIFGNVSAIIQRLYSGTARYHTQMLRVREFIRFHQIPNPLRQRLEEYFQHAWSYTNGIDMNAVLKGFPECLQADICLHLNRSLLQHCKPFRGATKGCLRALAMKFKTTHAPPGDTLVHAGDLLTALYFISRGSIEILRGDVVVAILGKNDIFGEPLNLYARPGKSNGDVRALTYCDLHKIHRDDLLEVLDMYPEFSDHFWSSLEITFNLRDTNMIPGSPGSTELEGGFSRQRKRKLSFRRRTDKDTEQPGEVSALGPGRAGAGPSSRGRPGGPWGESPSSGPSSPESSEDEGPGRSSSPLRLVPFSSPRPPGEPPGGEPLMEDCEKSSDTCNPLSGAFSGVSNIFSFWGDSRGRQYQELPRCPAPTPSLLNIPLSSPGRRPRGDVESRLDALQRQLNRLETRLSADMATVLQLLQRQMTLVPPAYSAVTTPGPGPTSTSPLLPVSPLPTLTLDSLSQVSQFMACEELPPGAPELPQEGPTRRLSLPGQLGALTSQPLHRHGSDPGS

## CN1CCN(CC2CCN(c3nccc4[nH]c(-c5cc(F)cc(F)c5)nc34)CC2)CC1
[1]
  pIC50: 7.39
[2]
  solubility thermodynamic at 20 h: 200 µM (≈ 85.3 µg/mL)
[3]
  CC50: 23 µM
[4]
  pIC50: < 4.52
[5]
  selectivity ratio: 1040
[6]
  pIC50: 4.62
[7]
  Activity: inactive
[8]
  Cmax: 1500 nM
[9]
  half-life: 1390 min
[10]
  AUCt: 145 µM·min
[11]
  AUCt: 1200 µM·min
[12]
  bioavailability: 83%
[13]
  Ratio: 4.5
[14]
  Tmax: 6 h
[15]
  Tmax: 1 h
[16]
  Cmax: 810 nM
[17]
  Cmax: 2840 nM
[18]
  Cmax: 2840 nM
[19]
  AUC: 46 µM·min
[20]
  AUC: 2856 µM·min
[21]
  Activity: Below limit of detection
[22]
  AUC: 58.3 µM·h
[23]
  Cmax/dose: 0.03 µM·kg/mg
[24]
  Cmax/dose: 0.03 µM·kg/mg
[25]
  Cmax/dose: 0.08 µM·kg/mg
[26]
  AUC/dose: 62 µM·kg·min/mg
[27]
  AUC/dose: 60 µM·kg·min/mg
[28]
  Drug metabolism: Metabolite_Detected
[29]
  logD: 2.6
[30]
  logD: 0.4
[31]
  Cmax: 130 nM
[32]
  Tmax: 4 h
